Consider one protein from ChEMBL document CHEMBL1649236, “The structure of the dizinc subclass B2 metallo-beta-lactamase CphA reveals that the second inhibitory zinc ion binds in the histidine site” (Antimicrob Agents Chemother, 2009).

Compound in data set [1]: C[C@@H](O)[C@H]1C(=O)N2C(C(=O)O)=C(SCCNC=N)C[C@H]12
As to the kind of experiment: (§1) Activity of Aeromonas hydrophila metallo-betalactamase CphA expressed in Escherichia coli BL21(DE3) by spectrophotometric analysis in presence of < 0.4 uM zinc ions. The gist of the method: (§2)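 Steady-state kinetics (kcat, Km, kcat/Km) at 30°C in 15 mM cacodylate pH 6.5, no added Zn2+ (free [Zn2+] < 0.4 µM), enzyme as the mono-zinc form (one Zn per molecule). Substrates imipenem, nitrocefin and CENTA. N233A mutant from E. coli BL21 (DE3) pLysS Star, purified to homogeneity, mass checked by ESI-MS. Standard errors below 10%.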

Compound in data set [2]: O=C(Cc1cccs1)N[C@@H]1C(=O)N2C(C(=O)O)=C(/C=C/c3ccc([N+](=O)[O-])cc3[N+](=O)[O-])CS[C@H]12
Described as §1. The gist of the method: as §2

Compound in data set [3]: O=C(Cc1cccs1)N[C@@H]1C(=O)N2C(C(=O)O)=C(CSc3ccc([N+](=O)[O-])c(C(=O)O)c3)CS[C@H]12
Described as §1. The gist of the method:
as §2

Compound in data set [4]: C[C@@H](O)[C@H]1C(=O)N2C(C(=O)O)=C(SCCNC=N)C[C@H]12
As to the kind of experiment: (§3) Ratio of Kcat to Km for Aeromonas hydrophila metallo-betalactamase CphA expressed in Escherichia coli BL21(DE3) by spectrophotometric analysis in presence of < 0.4 uM zinc ions. The method, boiled down: as §2

Compound in data set [5]: O=C(Cc1cccs1)N[C@@H]1C(=O)N2C(C(=O)O)=C(/C=C/c3ccc([N+](=O)[O-])cc3[N+](=O)[O-])CS[C@H]12
The data set is described as §3. The method, boiled down: as §2

Compound in data set [6]: O=C(Cc1cccs1)N[C@@H]1C(=O)N2C(C(=O)O)=C(CSc3ccc([N+](=O)[O-])c(C(=O)O)c3)CS[C@H]12
The data set is described as §3. The gist of the method:
as §2

B1: Metallo-beta-lactamase type 2 (Aeromonas hydrophila), P26918 (protein)
chain: MMKGWMKCGLAGAVVLMASFWGGSVRAAGMSLTQVSGPVYVVEDNYYVQENSMVYFGAKGVTVVGATWTPDTARELHKLIKRVSRKPVLEVINTNYHTDRAGGNAYWKSIGAKVVSTRQTRDLMKSDWAEIVAFTRKGLPEYPDLPLVLPNVVHDGDFTLQEGKVRAFYAGPAHTPDGIFVYFPDEQVLYGNCILKEKLGNLSFADVKAYPQTLERLKAMKLPIKTVIGGHDSPLHGPELIDHYEALIKAAPQS
Consider B1, for which the figures for the Km in data set [1], in data set [2] and in data set [3] were 340 µM, 1300 µM and “Not Active”, respectively. For the same protein, the values for the kcat in data set [1], in data set [2] and in data set [3] were 1200 s⁻¹, 0.008 s⁻¹ and “Not Active”, respectively. Besides, the kcat/Km was 3.5e+06 M⁻¹ s⁻¹ in data set [4], 6 M⁻¹ s⁻¹ in data set [5] and “Not Active” in data set [6].
